Data: PMC2849840 (Molecular pharmaceutics, 2010)

What was measured:
[1] = test system: MDCK-MDR1 cells; format: in vitro ADME
[2] = test system: MDCK-MDR1 cells
[3] = Bidirectional transepithelial transport of [3H]lopinavir across MDCK-MDR1 cells; format: in vitro ADME; conditions: dog, MDCK-MDR1, 37 °C; for Papp A→B at 0.5 μCi/mL: MDCK-MDR1, pH 7.4, PappA-B; for Papp B→A at 0.5 μCi/mL: MDCK-MDR1, pH 7.4, PappB-A
[4] = test system: MDCK-MDR1 cells; test: Uptake of radiolabelled substrates into MDCK-MDR1 cells in DPBS with HEPES
[5] = test system: ATP production in MDCK-MDR1 cells; test: ATP assay; format: cell-based; conditions: 20 mM HEPES in culture medium
Summary of the method: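 MDCK-MDR1 cells grown in DMEM with 10% heat-inactivated calf serum at 37 °C, 5% CO2, in 96-well plates for 6–7 days to full confluence, in medium without HEPES (Set 1) or with 20 mM HEPES (Set 2). Cells lysed for […]; ATP in lysate read by luminescence kit, with protein measured by Bradford. At least triplicate; mean ± SD.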

## Cc1cccc(C)c1OCC(=O)N[C@@H](Cc1ccccc1)[C@@H](O)C[C@H](Cc1ccccc1)NC(=O)[C@H](C(C)C)N1CCCNC1=O [lopinavir]
[1]; Set 2 grown with 20 mM HEPES, Set 1 without, 0, 15, 25 mM HEPES in DPBS
  accumulation by Set 2 cells compared with Set 1 cells: significantly less
[1]; in the presence of 1 μM or 2 μM unlabelled lopinavir, DPBS with 25 mM HEPES
  accumulation by Set 2 cells compared to Set 1 cells: higher accumulation
[1]; in the presence of 5 μM unlabelled lopinavir, DPBS with 25 mM HEPES
  elevation of accumulation, Set 2 versus Set 1 cells: not statistically different
[2]
  accumulation into cells versus control (0 mM HEPES): significant reduction
[3]; 25 mM HEPES in DPBS
  Papp A→B at 0.5 μCi/mL: 22.8 ± 1.03 ×10⁻⁶ cm/s
  Papp B→A at 0.5 μCi/mL: 165 ± 11.1 ×10⁻⁶ cm/s
[3]; Control (0 mM HEPES) in DPBS
  Papp A→B at 0.5 μCi/mL: 30.2 ± 2.56 ×10⁻⁶ cm/s
  Papp B→A at 0.5 μCi/mL: 148 ± 7.92 ×10⁻⁶ cm/s

## CC(C)c1nc(CN(C)C(=O)N[C@H](C(=O)N[C@@H](Cc2ccccc2)C[C@H](O)[C@H](Cc2ccccc2)NC(=O)OCc2cncs2)C(C)C)cs1 [ritonavir]
[2]
  accumulation into cells versus control (0 mM HEPES): significant reduction

## N[C@@H](CCC(=O)O)C(=O)O [glutamic acid]
[4]; 15 mM HEPES
  elevation of uptake over the control: about 30%
[4]; 25 mM HEPES
  elevation of uptake over the control: ~45%

## N[C@@H](Cc1ccccc1)C(=O)O [phenylalanine]
[4]; 15 and 25 mM HEPES
  change of uptake in the presence of HEPES: no significant change

## O=S(=O)(O)CCN1CCN(CCO)CC1 [HEPES, 4-(2-hydroxyethyl)-1-piperazineethanesulfonic acid]
[5]
  elevation of ATP production, Set 2 compared to Set 1: 70%
